Experimental data collected from several papers.
Each line is one published result; the experiments were not run side by side.
Cell line: HepG2
Read-out: cell growth or viability

SMILES | test | setting | quantity | result
COc1ccc(NC(=O)c2c(Nc3ccccc3)sc(C(=O)NN=Cc3ccccc3)c2NC(C)=O)cc1 | SRB | 1 nM, 48 h | viability | 99.3%
CCOC(=O)c1ccc(-n2c(C)cc(/C=C/c3ccc(OCC)cc3)c(C#N)c2=O)cc1 | MTT | 6.25 µM, 24 h | viability | 100%
COc1ccc(-c2nc3ccccc3[nH]2)cc1OC | MTT | 48 h | IC50 | 44.1 µM
CCOC(=O)c1ccc(N2C(N)=C(C#N)C3(C(=O)Nc4ccccc43)C(C#N)=C2O)cc1 (stereo not shown) | MTT | 100 µM, 24 h | viability | 10.7%
COc1ccc(NC(=O)c2c(Nc3ccccc3)sc(C#N)c2NC(=O)CNc2ccc(Br)cc2)cc1 | SRB | 100 µM, 48 h | viability | 39.7%
COc1ccc(-c2nc3ccccc3n2Cc2ccccc2)cc1OC | MTT |  | IC50 | 19.9 µM
CCOC(=O)c1ccc(-n2c(-c3ccc(C)cc3)cc(-c3ccc(O)cc3)c(C#N)c2=O)cc1 | MTT | 6.25 µM, 24 h | viability | 67.9%
COc1ccc(NC(=O)c2c(Nc3ccccc3)sc(C(=O)NN=Cc3ccc(OC)c(O)c3)c2NC(C)=O)cc1 | SRB | 1 nM, 48 h | viability | 100%
Cc1ccc2nc(-c3ccc(F)cc3)[nH]c2c1 | MTT | 48 h | IC50 | 80.4 µM
COc1ccc(NC(=O)c2c(Nc3ccccc3)sc(C#N)c2NC(=O)CNc2ccccc2Cl)cc1 | SRB | 0.1 µM, 48 h | viability | 95.7%
Cc1ccc2nc(-c3ccc(Cl)cc3)[nH]c2c1 | MTT | 48 h | IC50 | 28.9 µM
CC(=O)Nc1cccc(-n2c(=O)n(C3CC3)c(=O)c3c(Nc4ccc(I)cc4F)n(C)c(=O)c(C)c32)c1 | resazurin | 25 nM, 72 h | viability | 42.6%
CCOC(=O)c1ccc(-n2c(N)c(C#N)c(CC#N)c(C#N)c2=O)cc1 | MTT | 50 µM, 24 h | viability | 35.1%
